Measured values collected from several papers.
HTR1B: 5-hydroxytryptamine receptor 1B (HTR1B, Homo sapiens, UniProt P28222)
CDK7 with cyclin H: Cyclin-dependent kinase 7, with cyclin H (CDK7, Homo sapiens, UniProt P50613)
PTGER4: Prostaglandin E2 receptor EP4 subtype (PTGER4, Homo sapiens, UniProt P35408)

`Cc1ccc(CNC(=O)[C@H](CCc2ccccc2)NC(=O)[C@H](CCc2ccccc2)NC(=O)[C@H](CCc2ccccc2)NC(=O)c2cnc(C)cn2)cc1` gave an inhibition of -9% (Calpain-1 catalytic subunit (CAPN1, Homo sapiens, UniProt P07384); enzyme activity; inhibitor; 100 µM).
With `Oc1cccc(Nc2nc(-c3ccc(F)cc3F)cs2)c1` the inhibition was -7.1% (HTR1B; ligand displacement; radioligand; 10 µM).
`Nc1nccc(-c2c[nH]c3ccc(Br)cc23)n1` has an inhibition of -32% (CDK7 with cyclin H; enzyme activity; inhibitor; ADP detection; 10 µM).
`CCN(CC)c1ccc(C2Nc3ccc(C(=O)c4ccccc4)cc3NC3=C2C(=O)CC(C)(C)C3)cc1` (stereo not shown) has an inhibition of 7% (PTGER4; ligand displacement; radioligand; 10 µM).
For `O=C(c1ccc(Cl)cc1)N(Cc1ccccc1)C1CCCCC1`, the inhibition was -20.2% (Calcitonin-gene-related peptide receptor, CALCRL/RAMP1 (Homo sapiens, UniProt O60894+Q16602); cell-free assay; 10 µM).
For `CN(C)C1CCN(CC#Cc2nn(C3CCCC3)c3nc(NCc4ccccc4)ncc23)C1` (stereo not shown), the inhibition was 2% (Mitogen-activated protein kinase 1 (MAPK1, Homo sapiens, UniProt P28482); enzyme activity; inhibitor; FRET; 0.1 µM).
`CC(/C=C/C=C(\C)C(=O)O[C@@H]1O[C@H](CO[C@@H]2O[C@H](CO)[C@@H](O)[C@H](O)[C@H]2O)[C@@H](O)[C@H](O)[C@H]1O)=C\C=C\C=C(C)\C=C\C=C(/C)C(=O)O[C@@H]1O[C@H](CO[C@@H]2O[C@H](CO)[C@@H](O)[C@H](O)[C@H]2O)[C@@H](O)[C@H](O)[C@H]1O` has an inhibition of 22.8% (CDK7 with cyclin H; enzyme activity; inhibitor; ADP detection; 10 µM).
The inhibition of `COc1cc(NC(C)=O)c(Cl)cc1C(=O)Nc1nccs1` is reported as -0.8% (HTR1B; ligand displacement; radioligand; 10 µM).
For `CC1=C(/C=C/C(C)=C/C=C/C(C)=C/C=C/C=C(C)/C=C/C=C(C)/C=C/C2=C(C)CCCC2(C)C)C(C)(C)CCC1`, the inhibition was 19.7% (CDK7 with cyclin H; enzyme activity; inhibitor; ADP detection; 10 µM).
For `CCCNc1nc2ccccc2n1Cc1ccc(Cl)cc1`, the inhibition was -13.2% (HTR1B; ligand displacement; radioligand; 10 µM).
With `O=C(/C=C/C=C/c1ccc2c(c1)OCO2)N1CCCCC1` the inhibition was 39.4% (CDK7 with cyclin H; enzyme activity; inhibitor; ADP detection; 10 µM).
With `CCN(c1cc(C#CCN2CCOCC2)cc(C(=O)NCc2c(C)cc(C)[nH]c2=O)c1C)[C@H]1CC[C@H](N(C)CCOC)CC1` the inhibition was 7% (Histone-lysine N-methyltransferase EHMT2 (EHMT2, Homo sapiens, UniProt Q96KQ7); enzyme activity; inhibitor; 1 µM).
With `Oc1ccc(/C=C/c2cc(O)cc(O)c2)cc1` the inhibition was 40% (CDK7 with cyclin H; enzyme activity; inhibitor; ADP detection; 10 µM).
With `CCN(Cc1ccccc1C(F)(F)F)C(=O)C1CCN(S(=O)(=O)c2ccc3[nH]ncc3c2)CC1` the inhibition was 33% (PTGER4; ligand displacement; radioligand; 10 µM).
`O=C(CSc1nc2nccnc2c(=O)n1CCc1ccccc1)Nc1nccs1` gave an inhibition of 13% (Phosphatidylinositol 4-phosphate 5-kinase type-1 beta (PIP5K1B, Homo sapiens, UniProt O14986); enzyme activity; inhibitor; 10 µM).
`Cc1ccc(S(=O)(=O)N[C@@H](CC(=O)NC(C)(C)C)C(=O)NCc2ccccc2)cc1` has an inhibition of at most 50% (Proteasome component C5/PSMB8 (Homo sapiens, UniProt P20618+P28062); enzyme activity; inhibitor; 100 µM).
